Broadly, the MIC is the smallest concentration in the dilution series that meets the test's criterion for growth inhibition. In general, IC50 refers to the concentration needed to halve the response being measured. Usually inhibition stands for the percentage by which the read-out fell short of the control.

≈ marks a conversion by molar mass, not a printed value.

In data set [1] the test system is Mycobacterium tuberculosis. Briefly: Antimycobacterial activity against Mycobacterium tuberculosis H37Rv ATCC 27294 after 28 days by two-fold serial dilution assay. Format: functional. The following applies: H37Rv ATCC 27294, 672 h. Summed up: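 Agar dilution test against M. tuberculosis H37Rv (ATCC27294). Drug concentrations ran from 50 µg/mL to 0.78 µg/mL, tested in duplicate. MIC was taken as the minimum concentration inhibiting growth.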

Data set [2] can be described thus: Cytotoxicity against mouse RAW264.7 cells at 100 uM after 72 hrs by MTT assay. Format: cell-based. The following applies: read-out: INH. The procedure, abridged:
(§1)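 RAW 264.7 mouse leukemic monocyte macrophages were exposed to compound for 72 h, tested at concentrations up to 100 µM. Viability was read as MTT conversion to formazan (CellTiter 96 non-radioactive proliferation assay). Results are reported as percentage inhibition.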
On the technique in general: Formazan colour is commonly taken as a measure of viable cells.

Data set [3] is described as follows: Cytotoxicity against mouse RAW264.7 cells at 50 uM after 72 hrs by MTT assay. Format: cell-based. The following applies: read-out: INH. Summed up:
as §1

Data set [4] concerns Mycobacterium tuberculosis. As to the kind of experiment: Antimycobacterial activity against Mycobacterium tuberculosis H37Rv ATCC 27294 after 28 days by two-fold serial dilution assay in presence of […] piperine efflux pump inhibitor. Format: functional. The following applies: H37Rv ATCC 27294, 672 h.
In data set [5] the target is T1, Enoyl-[acyl-carrier-protein] reductase [NADH] (Mycobacterium tuberculosis, UniProt P9WGR1).
T1 sequence (P9WGR1 whole entry): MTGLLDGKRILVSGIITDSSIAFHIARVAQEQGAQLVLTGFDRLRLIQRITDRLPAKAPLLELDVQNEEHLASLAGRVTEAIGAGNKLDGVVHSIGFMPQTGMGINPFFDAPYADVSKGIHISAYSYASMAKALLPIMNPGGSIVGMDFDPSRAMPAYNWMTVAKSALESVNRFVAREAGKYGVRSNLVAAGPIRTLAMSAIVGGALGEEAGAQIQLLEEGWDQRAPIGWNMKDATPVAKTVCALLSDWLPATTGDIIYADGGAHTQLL
Briefly: Inhibition of Mycobacterium tuberculosis recombinant InhA expressed in Escherichia coli BL21 (DE3) using 2-trans-decenoyl substrate by spectrophotometry. Summed up:
(§2)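 Recombinant M. tuberculosis InhA was expressed in E. coli and purified. Inhibition was screened as percent inhibition at 10 µM. IC50 values came from dose-response curves of log concentration versus % inhibition.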

The target of data set [6] is T2, Enoyl-[acyl-carrier-protein] reductase [NADH] (Mycobacterium tuberculosis) (UniProt P9WGR1).
T2 sequence (whole entry): T1 sequence (P9WGR1 whole entry)
As to the kind of experiment: Inhibition of Mycobacterium tuberculosis recombinant InhA expressed in Escherichia coli BL21 (DE3) using 2-trans-decenoyl substrate at 10 uM by spectrophotometry. Summed up:
as §2

In turn, `CC[C@@H](CO)NCCN[C@@H](CC)CO` [ETHAMBUTOL] came in with an MIC in data set [1] of 7.64 µM (≈ 1.56 µg/mL).

Turning to `O=C(Cn1cnc2ccccc2c1=O)NCc1nc2ccc([N+](=O)[O-])cc2s1`, in data set [2], the cytotoxicity at 72 h, 100 µM turned out to be 50.5%. Besides, the MIC in data set [1] was 4.09 µM (≈ 1.62 µg/mL); in data set [4], 1.02 µM. Further, in data set [3], the cytotoxicity at 72 h, 50 µM was determined as 13.1%. Further, the IC50 in data set [5] is 5.12 µM. Further, the inhibition in data set [6] is 72.2%.

On to `Cc1nc2ccccc2c(=O)n1CC(=O)NCc1cccs1`, for which, in data set [2], the cytotoxicity at 72 h, 100 µM came to 38.6%. Also, the MIC was 9.97 µM (≈ 3.12 µg/mL) in data set [1] and 4.97 µM in data set [4]. Besides, the cytotoxicity at 72 h, 50 µM in data set [3] came to 35.6%. The IC50 in data set [5] was found to be 6.01 µM. Moreover, the inhibition in data set [6] came to 68.2%.

On to `Cc1nc2ccc(Cl)cc2c(=O)n1CC(=O)NCc1cccs1`, for which the cytotoxicity at 72 h, 100 µM in data set [2] is 51.7%. The MIC in data set [1] worked out at 18 µM (≈ 6.25 µg/mL); in data set [4], 4.48 µM. In addition, the cytotoxicity at 72 h, 50 µM in data set [3] came out at 47.5%. The IC50 in data set [5] amounted to 6.76 µM. Besides, the inhibition in data set [6] stood at 70.2%.

`O=C(Cn1cnc2ccccc2c1=O)Nc1ccccc1`: in data set [2], the cytotoxicity at 72 h, 100 µM was 31.1%. Moreover, the figures for the MIC in data set [1] and in data set [4] were 11.2 µM (≈ 3.12 µg/mL) and 5.58 µM, respectively. Moreover, the cytotoxicity at 72 h, 50 µM in data set [3] worked out at 21.2%. For the same compound, the inhibition in data set [6] was found to be 52.1%.

With `O=C(Cn1cnc2ccc(Cl)cc2c1=O)NCc1cccs1`, the cytotoxicity at 72 h, 100 µM in data set [2] was 45.2%. Besides, the values for the MIC in data set [1] and in data set [4] were 9.36 µM (≈ 3.12 µg/mL) and 2.33 µM, respectively. For the same compound, in data set [3], the cytotoxicity at 72 h, 50 µM was 32.4%. The IC50 in data set [5] came to 7.12 µM. Moreover, the inhibition in data set [6] was 68.9%.

With `Cc1nc2ccc(Cl)cc2c(=O)n1CC(=O)Nc1ccccc1`, the cytotoxicity at 72 h, 100 µM in data set [2] was found to be 28.7%. Further, the figures for the MIC in data set [1] and in data set [4] were 4.76 µM (≈ 1.56 µg/mL) and 2.38 µM, respectively. The cytotoxicity at 72 h, 50 µM in data set [3] was 19.9%. Further, the IC50 in data set [5] was 3.12 µM. For the same compound, in data set [6], the inhibition came to 88.1%.

In the case of `Cc1nc2ccc(Cl)cc2c(=O)n1CC(=O)NCc1nc2ccc([N+](=O)[O-])cc2s1`, in data set [2], the cytotoxicity at 72 h, 100 µM came to 33.7%. This compound displayed an MIC in data set [1] of 58.2 µM (≈ 25.8 µg/mL). Besides, the cytotoxicity at 72 h, 50 µM in data set [3] turned out to be 28.4%. The inhibition in data set [6] is 54.1%.

As for `O=C(Cn1cnc2ccccc2c1=O)Nc1cc(C(F)(F)F)ccc1Cl`, the cytotoxicity at 72 h, 100 µM in data set [2] came to 35.6%. For the same compound, the MIC in data set [1] stood at 8.18 µM (≈ 3.12 µg/mL); in data set [4], 2.04 µM. Also, the cytotoxicity at 72 h, 50 µM in data set [3] worked out at 10.1%. Also, the IC50 in data set [5] was 8.16 µM. For the same compound, the inhibition in data set [6] was 58.1%.

In turn, `NNC(=O)c1ccncc1` [ISONIAZID] showed an MIC in data set [1] of 0.72 µM (≈ 0.0987 µg/mL).

Regarding `O=C(Cn1cnc2ccccc2c1=O)Nc1cc(Cl)ccc1Cl`, the inhibition in data set [6] amounted to 16.3%.

For `Cc1nc2ccc(Cl)cc2c(=O)n1CC(=O)NCc1ccco1`, in data set [2], the cytotoxicity at 72 h, 100 µM is 5.37%. Moreover, the values for the MIC in data set [1] and in data set [4] were 4.7 µM (≈ 1.56 µg/mL) and 1.17 µM, respectively. Besides, the cytotoxicity at 72 h, 50 µM in data set [3] was found to be 3.36%. In addition, in data set [5], the IC50 came out at 4.52 µM. In data set [6], the inhibition came to 78.1%.

For the compound `Cc1nc2ccccc2c(=O)n1CC(=O)Nc1ccccc1`, the cytotoxicity at 72 h, 100 µM in data set [2] was 29.7%. Moreover, the results for the MIC in data set [1] and in data set [4] were 10.7 µM (≈ 3.12 µg/mL) and 5.31 µM, respectively. For the same compound, the cytotoxicity at 72 h, 50 µM in data set [3] was found to be 11.2%. Besides, the IC50 in data set [5] came to 8.92 µM. Besides, the inhibition in data set [6] amounted to 60.1%.

Regarding `CC1COc2c(N3CCN(C)CC3)c(F)cc3c(=O)c(C(=O)O)cn1c23` (stereo not drawn) [OFLOXACIN], the MIC in data set [1] was 2.16 µM (≈ 0.781 µg/mL).

Consider `O=C(Cn1cnc2ccc(Cl)cc2c1=O)Nc1cc(C(F)(F)F)ccc1Cl`, for which the cytotoxicity at 72 h, 100 µM in data set [2] was 53.6%. Moreover, the MIC in data set [1] is 3.74 µM (≈ 1.56 µg/mL); in data set [4] it was 1.87 µM. The cytotoxicity at 72 h, 50 µM in data set [3] turned out to be 48.9%. In addition, the IC50 in data set [5] amounted to 4.56 µM. For the same compound, the inhibition in data set [6] was found to be 80.1%.

With `O=C(Cn1cnc2ccc(Cl)cc2c1=O)Nc1ccccc1`, the cytotoxicity at 72 h, 100 µM in data set [2] was found to be 53%. The MIC in data set [1] amounted to 4.97 µM (≈ 1.56 µg/mL); in data set [4], 1.24 µM. Further, the cytotoxicity at 72 h, 50 µM in data set [3] turned out to be 3.51%. Further, the IC50 in data set [5] stood at 7.78 µM. Also, the inhibition in data set [6] came out at 58.3%.

Take `O=C(Cn1cnc2ccc(Cl)cc2c1=O)NCc1nc2ccc([N+](=O)[O-])cc2s1`: the cytotoxicity at 72 h, 100 µM in data set [2] was determined as 62.8%. In addition, the figures for the MIC in data set [1] and in data set [4] were 30.1 µM (≈ 12.9 µg/mL) and 30.1 µM, respectively. In data set [3], the cytotoxicity at 72 h, 50 µM worked out at 15.8%. Also, in data set [6], the inhibition turned out to be 45.6%.

With `O=C(Cn1cnc2ccccc2c1=O)NCc1cccs1`, in data set [2], the cytotoxicity at 72 h, 100 µM came out at 41.4%. Also, the MIC in data set [1] was determined as 5.21 µM (≈ 1.56 µg/mL); in data set [4], 1.3 µM. In addition, the cytotoxicity at 72 h, 50 µM in data set [3] worked out at 4.38%. Also, in data set [6], the inhibition amounted to 33.7%.

As for `O=C(Cn1cnc2ccccc2c1=O)NCc1ccco1`, in data set [2], the cytotoxicity at 72 h, 100 µM worked out at 13.7%. Besides, the MIC in data set [1] is 5.5 µM (≈ 1.56 µg/mL); in data set [4] it was 2.75 µM. Also, in data set [3], the cytotoxicity at 72 h, 50 µM stood at 1.96%. Moreover, the inhibition in data set [6] came to 46.1%.

`CO[C@H]1/C=C/O[C@@]2(C)Oc3c(C)c(O)c4c(O)c(c(/C=N/N5CCN(C)CC5)c(O)c4c3C2=O)NC(=O)/C(C)=C\C=C\[C@H](C)[C@H](O)[C@@H](C)[C@@H](O)[C@@H](C)[C@H](OC(C)=O)[C@@H]1C` [RIFAMPIN] registered an MIC in data set [1] of 0.15 µM (≈ 0.123 µg/mL).

As for `Cc1cccc(NC(=O)Cn2cnc3ccccc3c2=O)c1`, in data set [6], the inhibition came out at 14.5%.

In the case of `O=C(Cn1cnc2ccccc2c1=O)Nc1nccs1`, the inhibition in data set [6] is 31%.

For `Cc1nc2ccccc2c(=O)n1CC(=O)NCc1nc2ccc([N+](=O)[O-])cc2s1`, the cytotoxicity at 72 h, 100 µM in data set [2] is 37.4%. This compound yielded an MIC in data set [1] of over 63.2 µM. For the same compound, the cytotoxicity at 72 h, 50 µM in data set [3] turned out to be 34%. Besides, in data set [5], the IC50 came out at 6.16 µM. Moreover, in data set [6], the inhibition is 64%.

For the compound `Cc1nc2ccccc2c(=O)n1CC(=O)NCc1ccco1`, the cytotoxicity at 72 h, 100 µM in data set [2] came out at 41.5%. Also, the MIC in data set [1] was found to be 84.1 µM (≈ 25 µg/mL); in data set [4], 42 µM. For the same compound, the cytotoxicity at 72 h, 50 µM in data set [3] was 25.5%. The IC50 in data set [5] amounted to 6.86 µM. Besides, the inhibition in data set [6] was 70.1%.

As to `O=C(Cn1cnc2ccc(Cl)cc2c1=O)NCc1ccco1`, in data set [2], the cytotoxicity at 72 h, 100 µM was 42.5%. Further, the MIC was found to be 4.91 µM (≈ 1.56 µg/mL) in data set [1] and 4.91 µM in data set [4]. In data set [3], the cytotoxicity at 72 h, 50 µM is 30.7%. Besides, the IC50 in data set [5] was determined as 3.12 µM. Besides, in data set [6], the inhibition came out at 82.4%.

Values taken from ChEMBL document CHEMBL3352048, “Development of 2-(4-oxoquinazolin-3(4H)-yl)acetamide derivatives as novel enoyl-acyl carrier protein reductase (InhA) inhibitors for the treatment of tuberculosis” (Eur J Med Chem, 2014).
